# Sampled rows, rich in hits. Any-hit rate of the full collection: about 2%.
# PLCg1 inh: blocks human PLC-gamma1 enzyme activity. AID 720700. P19174. 370,000 compounds, 0.84% hits. purified PLC-gamma1, fluorogenic substrate, fluorescence. inhibition, % at 12.2 µM; in the data active = inhibition above about 9.5%
# Target sequence (P19174 whole entry, looked up): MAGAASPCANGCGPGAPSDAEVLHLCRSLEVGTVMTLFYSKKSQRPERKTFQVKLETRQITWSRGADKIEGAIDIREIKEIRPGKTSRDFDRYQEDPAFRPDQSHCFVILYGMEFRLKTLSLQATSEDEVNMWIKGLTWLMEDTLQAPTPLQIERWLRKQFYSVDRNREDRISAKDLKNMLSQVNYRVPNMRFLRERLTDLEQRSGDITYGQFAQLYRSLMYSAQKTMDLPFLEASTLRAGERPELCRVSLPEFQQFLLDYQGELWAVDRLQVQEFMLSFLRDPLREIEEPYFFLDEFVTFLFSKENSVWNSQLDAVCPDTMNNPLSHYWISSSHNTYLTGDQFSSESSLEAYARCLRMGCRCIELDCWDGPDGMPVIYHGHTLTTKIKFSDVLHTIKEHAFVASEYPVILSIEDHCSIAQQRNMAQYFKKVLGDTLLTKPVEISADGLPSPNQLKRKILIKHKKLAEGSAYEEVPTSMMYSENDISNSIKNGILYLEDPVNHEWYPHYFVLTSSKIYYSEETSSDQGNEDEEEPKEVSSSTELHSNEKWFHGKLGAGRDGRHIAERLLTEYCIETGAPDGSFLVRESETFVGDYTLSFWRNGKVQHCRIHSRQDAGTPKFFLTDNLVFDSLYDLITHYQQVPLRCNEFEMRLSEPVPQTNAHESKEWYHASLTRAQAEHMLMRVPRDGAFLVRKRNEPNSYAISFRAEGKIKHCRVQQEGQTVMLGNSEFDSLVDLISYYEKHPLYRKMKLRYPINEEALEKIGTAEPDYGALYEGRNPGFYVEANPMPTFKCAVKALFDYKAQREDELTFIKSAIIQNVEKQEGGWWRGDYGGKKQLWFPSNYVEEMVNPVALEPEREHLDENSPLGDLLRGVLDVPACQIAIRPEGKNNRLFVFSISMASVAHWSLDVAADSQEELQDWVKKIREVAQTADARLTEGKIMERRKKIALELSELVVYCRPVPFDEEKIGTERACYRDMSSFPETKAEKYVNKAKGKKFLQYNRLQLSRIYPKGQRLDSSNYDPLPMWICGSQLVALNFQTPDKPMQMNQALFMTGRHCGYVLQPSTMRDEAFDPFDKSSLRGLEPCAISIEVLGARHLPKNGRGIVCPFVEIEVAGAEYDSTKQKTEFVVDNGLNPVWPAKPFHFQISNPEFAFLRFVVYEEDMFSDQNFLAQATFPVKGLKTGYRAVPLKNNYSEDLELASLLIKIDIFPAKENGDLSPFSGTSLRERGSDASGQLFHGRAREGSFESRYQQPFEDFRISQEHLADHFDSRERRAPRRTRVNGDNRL
# VIM-2 inhibitor: blocks Pseudomonas aeruginosa VIM-2 metallo-beta-lactamase | purified VIM-2, nitrocefin hydrolysis, epi-absorbance fluorescence | inhibition, % at 5.6 µM | 290,000 compounds, 0.89% hits | AID 1527;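 active = inhibition above the mean of all tested compounds plus 3 SD, cutoff set per screening run, cut at about 7.5% in these data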;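 also: red hydrolysis product quenches plate fluorescence so inhibitors raise well fluorescence; 0% = enzyme with DMSO and 100% = DMSO without enzyme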
# PLC-beta3 inh: inhibitors of human phospholipase C beta3; inhibition, % at 12.2 µM; 370,000 compounds, 0.18% hits; Purified PLC-beta3, fluorogenic substrate, fluorescence; AID 720704; Q01970; in the data active = inhibition above about 11%;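 also: 0% = median of compound wells on plate and 100% = full blocker control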
# PvdQ acylase: P. aeruginosa PvdQ acylase inhibition. purified PvdQ acylase, fluorescence plate reader. inhibition, % at 10 µM. 340,000 compounds, 0.063% hits; in the data active = inhibition above about 30%, passing the limit was not always enough;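 also: 0% = vehicle neutral wells and 100% = reference inhibitor wells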
# IMP-1 inh: inhibitors of Pseudomonas aeruginosa IMP-1 metallo-beta-lactamase; purified IMP-1, nitrocefin hydrolysis, epi-absorbance fluorescence; inhibition, % at 5.6 µM; 290,000 compounds, 0.45% hits; AID 1556;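 active = inhibition above the mean plus 3 SD of all compounds in the same screening run, cut at about 4.5% in these data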;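 also: 0% = IMP-1 with DMSO and 100% = DMSO wells lacking enzyme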
#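 Material – recombinant IMP-1 enzyme, purified · Amount – IMP-1 0.2 nM before substrate addition · Medium – HEPES buffer pH 7.1 with ZnSO4 and Brij 35 · Timing – 25 °C, 15 min preincubation, 25 min reaction · Measured by – plate fluorescence quenching by hydrolysis product, ex 480/em 530 nm · Read-out – percent enzyme inhibition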
# Active calls of the source: *; i = inactive; / = not tested or not shown; ! = a repeat was not active.
SMILES,PLCg1 inh,VIM-2 inhibitor,PLC-beta3 inh,PvdQ acylase,IMP-1 inh
Cc1ccc(S(=O)(=O)N2CCCOC2CNC(=O)C(=O)NCCCn2ccnc2)cc1 (centres undefined),2,-2,4,2,-1
O=C1C2CC=C(Cl)CC2C(=O)N1CCc1ccccc1 (centres undefined),-89,-1,-138,-12,6.9*
CC1CCN(CC(=O)N2c3ccccc3CC2C)CC1 (centres undefined),0,-1,-2,-12,0
CCC(C)[C@H](NC(=O)N1CC(=O)Nc2ccccc21)C(=O)N[C@H](Cc1c[nH]c2ccccc12)C(=O)O (some centres undefined),-6,5,-8,-11,-3
CCN1CCN(C(=O)C2CCN(c3nnc(C)c4c(C)n(-c5ccc(C)cc5)nc34)CC2)CC1,-144,9.1*,-204,-14,1
COc1cccc(/C=N/NC(=O)CC2C(=O)NN=C2C)c1OC (centres undefined),-17,1,-15,7,-3
CCc1nc(SCC(=O)OC)c2c3c(sc2n1)COC(C)(C)C3,0,1,1,-19,-3
CC1=NN(c2ccc(Cl)c(C(=O)O)c2)C(=O)/C1=C\c1ccc(-c2ccc(C(=O)O)cc2)o1,-6,-2,-7,-3,7.7*
CCC1CCC/C1=N\NC(=O)c1ccccc1C (centres undefined),10*,/,7,6,/
CCC(=O)Nc1nc2c(OC)ccc(OC)c2s1,-12,-1,-18,-8,4.9*
C[C@@H]1CCN(C2CC2)S(=O)(=O)c2c(cccc2N2CC[C@H](N(C)C)C2)O1,1,/,-2,/,/
COC[C@H]1CCCN1c1ccc2c(c1)O[C@H](C)CCN(C1CC1)S2(=O)=O,-1,/,1,/,/
CNC(C)C#Cc1ccc2oc3cccc(OC)c3c(=O)c2c1 (centres undefined),-411,8.3*,i,4,1
O=C(COc1ccc2c3c(c(=O)oc2c1)CCCC3)NCc1cccnc1,-1,9.2*,-4,-7,-2
CCOC(=O)c1c(C)oc2c(F)c(F)c(F)c(F)c2c1=O,-95,-2,-107,11,8.8*
COc1ccc(CCNC(=O)CCn2cccc2)cc1OC,1,-2,-1,0,-4
Cc1sc2nc3ccc(NCc4ccco4)nn3c(=O)c2c1C,-353,4,-436,-10,6.2*
COc1ccc2c(c1)N[C@@](CCN1C(=O)c3ccccc3C1=O)(c1[nH]c3ccccc3c1CCN1C(=O)c3ccccc3C1=O)C2=O,3,/,2,/,/
CC(C)OC(=O)C[N+](C)(C)CCN1C(=O)C2C(c3ccccc3)C=CC(c3ccccc3)C2C1=O (centres undefined),-6,1,-8,-6,13*
Nc1nc(Nc2ccccc2F)nc(NCCO)c1[N+](=O)[O-],1,-2,-4,/,-2
COC(=O)c1c(NC(=O)Cc2cccs2)sc2c1CCCC2,-7,1,-3,8,4.5*
Cc1cn(-c2cc(NC(=O)c3ccc(C)c(NC(=O)c4cccc(-c5cn[nH]c(=O)c5)c4)c3)cc(C(F)(F)F)c2)cn1,/,2,/,1,20*
CCC(C)c1c(O)nc(SCC(=O)c2ccccc2)[nH]c1=O (centres undefined),-10,-1,-14,-14,4.7*
NC(=O)C1CCN(c2nc(-c3ccc(OCc4ccccc4)cc3)cs2)CC1,8,/,-4,/,/
CCCCCCCCN1C(=O)[C@@H](CC(=O)NCc2ccc(C)o2)C[C@@]2(C(=O)OC)C1=C[C@H](COCc1ccccc1)O[C@@H]2C,-3,/,-1,/,/
SMILES,PLCg1 inh,VIM-2 inhibitor,PLC-beta3 inh,PvdQ acylase,IMP-1 inh
O=C1S/C(=C\C=C\c2ccco2)C(=O)N1c1ccc(O)cc1,-2,5,-18,-10,7.2*
CCOC(=O)c1c(C)oc2c(CN3CCN(C)CC3)c(Br)c(OC)c(O)c12,0,10*,2,4,-2
CCCCNC(=O)C1(C)CCCCN1C(=O)c1ccc2sccc2c1 (centres undefined),4,/,0,/,/
CCC[C@H]1[C@@H](NC(=O)C2CCOC2)CC[C@@]23CCCN2C(=O)CCC[C@@H]13 (some centres undefined),0,/,1,/,/
Brc1ccc2nc(-c3ccc(CN4CCC5(CC4)CNc4ccccc45)cc3)c(-c3ccccc3)nc2c1,-4,/,-7,/,/
CC(=O)Nc1ccc(C=NNc2ccc(S(=O)(=O)Nc3ccccc3C(=O)O)cc2[N+](=O)[O-])cc1,11*,/,2,11,/
COc1cc(-c2cc3nc(NCCc4ccncc4)ccn3n2)cc(OC)c1OC,-87,/,-113,/,/
C=CCOC(=O)C(=O)/C=C/c1coc2ccccc2c1=O,-14,8.3*,-14,8,-1
COC(=O)c1cc(-c2cccc(OC)c2)on1,5,0,9,47*,-1
CCCC[C@@H]1C(=O)N2N=Cc3cc4ccccc4cc3[C@H]2N2N=Cc3cc4ccccc4cc3[C@@H]12,-38,/,-56,/,/
Cc1ccc2[nH]c3c(NCCN4CCOCC4)ncnc3c2c1,-28,4,-53,-3,1
COCCC(=O)N1CCCC(C(=O)c2ccccc2SC)C1 (centres undefined),-14,-2,-22,0,19*
N#CC(OC(=O)c1ccccc1)c1cccc([N+](=O)[O-])c1 (centres undefined),-1,/,1,72*,/
Cc1ccc(-n2c(SC/C=C/c3ccccc3)nnc2-c2ccco2)cc1,-1,/,-2,/,/
COc1ccc(-n2c(SCc3ccc([N+](=O)[O-])cc3)nnc2-c2ccco2)cc1,0,/,-1,/,/
CCn1c(-c2nn(C)cc2Cl)n[nH]c1=S,0,2,1,0,-4
CCC(C)NC(=O)c1cc2c(=O)n(CC)c3ccccc3c2s1 (centres undefined),-42,8.0*,-59,-16,-1
Cc1c(Br)c(=O)oc2c(C)c(O)ccc12,i,8.4*,i,-2,-6
O=C(Cc1cc(=O)[nH][nH]1)N/N=C/c1c(Cl)cccc1Cl,8,2,2,3,7.5*!
Cc1c2c(n3c(nc4ccccc43)c1C#N)N(c1ccccc1)CC2,/,4,/,/,-5
CC1CCN(c2c(NCc3ccc(C(=O)NCc4ccco4)cc3)c(=O)c2=O)CC1,0,-3,3,-8,-3
C[n+]1ccc(/C=C/c2ccc(Br)cc2)cc1,-25,-3,-32,-3,8.3*
O=C(c1ccco1)N1CCN(c2c([N+](=O)[O-])nn(-c3cccc(Cl)c3)[n+]2[O-])CC1,1,-3,-6,-5,7.8*
CC(=O)c1sc(NCc2ccc(C)cc2)nc1C,1,0,-7,-12,-1
C=CCn1c2ccccc2c2nnc(SCCCn3c(=O)[nH]c4ccccc43)nc21,-11,6,-25,-13,-1
SMILES,PLCg1 inh,VIM-2 inhibitor,PLC-beta3 inh,PvdQ acylase,IMP-1 inh
Cc1cc(NCCN2CCCCC2)n2c(nc3ccccc32)c1C#N,/,8.7*,/,/,-2
COC(=O)c1cc(N=C(N)N=C(N)N)cc(C(=O)OC)c1,-7,9.0*,-12,2,-3
Cc1nn(CC(=O)N2CCN(C)CC2)c(=O)c2c1sc1ccccc12,1,11*,-3,-9,-4
CN(C)c1ccc(/C=C/C(=O)c2cccnc2)cc1,-32,4,-50,-12,7.8*
C=CCSc1nnc(-c2cc3c(-c4ccccc4)nn(C)c3s2)n1C,-9,9.5*,-14,-6,0
COc1cccc(NC(=O)Nc2c(-c3ccc(C(F)(F)F)cc3)nc3ncccn23)c1,-160,/,-210,/,/
